# Data reported in ChEMBL document CHEMBL2169776, “Antimicrobial activity of peptidomimetics against multidrug-resistant Escherichia coli: a comparative study of different backbones” (J Med Chem, 2012).
# Square brackets hold non-standard residues; d marks the D form. Peptide text beside a SMILES is read from it. Nphe = O=C(O)CNCc1ccccc1; Nlys = NCCCCNCC(=O)O
# Columns and labels:
# [1] = Therapeutic index, ratio of HC10 for human erythrocyte cells to MIC for multidrug resistant bacterial strains; settings: read-out: TI
# How it was run: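 TI = hemolytic activity divided by median of MIC values. Hemolysis: washed fresh human RBCs (1% v/v in TBS, pH 7.2) with 2-fold oligomer dilutions (1–128 μM), 37 °C, 1 h; supernatant OD 405 nm; melittin 400 μg/mL = 100%, TBS = 0%. HA = concentration giving ≥10% lysis. MICs by broth microdilution, 35 °C, 16–20 h.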
# Escherichia coli [2] = experiment: Antibacterial activity against multidrug resistant Amp-C producing Escherichia coli isolate after 16 to 20 hrs by broth microdilution assay; type: functional
# Escherichia coli [3] = experiment: Antibacterial activity against multidrug resistant ESBL producing Escherichia coli isolate after 16 to 20 hrs by broth microdilution assay; type: functional
# Escherichia coli [4] = experiment: Antibacterial activity against Escherichia coli ATCC 25922 after 16 to 20 hrs by broth microdilution assay; type: functional
# Staphylococcus aureus = experiment: Antibacterial activity against methicillin-resistant Staphylococcus aureus isolate after 16 to 20 hrs by broth microdilution assay; type: functional
# [5] = Proteolytic stability of compound in presence of Pronase by reverse phase HPLC analysis; type: ADME
# How it was run: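 Oligomer (2 mg/mL solution, 250 μL) incubated with Pronase (1.0 mg/mL solution, 50 μL) in 10 mM Tris pH 7.5 (1.2 mL); enzyme activity first confirmed on Nα-benzoyl arginine. Degradation followed by analytical reverse-phase HPLC (10−60% B) at 6, 12, 18 and 50 h; degradation product identified by HRMS.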
# Klebsiella pneumoniae [6] = experiment: Antibacterial activity against multidrug resistant NDM-1 producing Klebsiella pneumoniae isolate after 16 to 20 hrs by broth microdilution assay; type: functional
# Escherichia coli [7] = experiment: Antibacterial activity against multidrug resistant NDM-1 producing Escherichia coli isolate after 16 to 20 hrs by broth microdilution assay; type: functional
# Klebsiella pneumoniae [8] = experiment: Antibacterial activity against multidrug resistant KPC producing Klebsiella pneumoniae isolate after 16 to 20 hrs by broth microdilution assay; type: functional
# [9] = Hemolytic activity against human RBCs after 1 hr by spectrophotometry; type: ADME, cell-based; settings: erythrocyte
# How it was run: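 Freshly drawn human erythrocytes washed in TBS (pH 7.2, 10 mM Tris, 150 mM NaCl), 1% v/v suspension mixed with 2-fold serial dilutions (1−128 μM) in water; 1 h at 37 °C. After pelleting, supernatant diluted 1:1 with water and hemoglobin read at OD 405 nm. Melittin (400 μg/mL) = 100%, TBS = 0%. Value is the lowest concentration giving ≥10% lysis.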
# HeLa = experiment: Cytotoxicity against human HeLa cells assessed as growth inhibition after 1 hr; type: cell-based
# How it was run: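 HeLa cells seeded at 9000 per well, cultured 24 h; at 80−100% confluency washed with HBSS and exposed 1 h (37 °C, 50 rpm) to 2-fold serial dilutions in EMEM. After washing, MTS/PMS (240/2.4 μg/mL) in HBSS added for 1.5 h; formazan read at 492 nm. 0.2% SDS = 0%, EMEM alone = 100%. Test range 1−128 or 8−1024 μM; IC50 reported.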
Compound,selectivity ratio [1],MIC (Escherichia coli [2]),MIC (Escherichia coli [3]),MIC (Escherichia coli [4]),MIC (Staphylococcus aureus),Stability [5],MIC (Klebsiella pneumoniae [6]),MIC (Escherichia coli [7]),MIC (Klebsiella pneumoniae [8]),HC10 [9],IC50 (HeLa)
CC(=O)N[C@@H](CCCCN)CC(=O)N[C@@H](Cc1ccccc1)C(=O)N[C@@H](CCCCN)CC(=O)N[C@@H](Cc1ccccc1)C(=O)N[C@@H](CCCCN)CC(=O)N[C@@H](Cc1ccccc1)C(=O)N[C@@H](CCCCN)CC(=O)N[C@@H](Cc1ccccc1)C(=O)N[C@@H](CCCCN)CC(=O)N[C@@H](Cc1ccccc1)C(=O)N[C@@H](CCCCN)CC(=O)N[C@@H](Cc1ccccc1)C(=O)N[C@@H](CCCCN)CC(=O)N[C@@H](Cc1ccccc1)C(=O)N[C@@H](CCCCN)CC(=O)N[C@@H](Cc1ccccc1)C(N)=O,8,16 µM,8 µM,8 µM,256 µM,Stable,256 µM,4 µM,128 µM,64 µM,133 µM
CO/N=C(\C(=O)N[C@@H]1C(=O)N2C(C(=O)O)=C(COC(C)=O)CS[C@H]12)c1csc(N)n1 [CEFOTAXIME],–,2.1 µM,> 134 µM,< 0.1 µM,34 µM,–,> 134 µM,> 134 µM,> 134 µM,–,–
CC(=O)N[C@@H](CCCCN)C(=O)N(CC(=O)N[C@@H](CCCCN)C(=O)N(CC(=O)N[C@@H](CCCCN)C(=O)N(CC(=O)N[C@@H](CCCCN)C(=O)N(CC(=O)N[C@@H](CCCCN)C(=O)N(CC(=O)N[C@@H](CCCCN)C(=O)N(CC(=O)N[C@@H](CCCCN)C(=O)N(CC(=O)N[C@@H](CCCCN)C(=O)N(CC(N)=O)Cc1ccccc1)Cc1ccccc1)Cc1ccccc1)Cc1ccccc1)Cc1ccccc1)Cc1ccccc1)Cc1ccccc1)Cc1ccccc1 (Ac-K[Nphe]K[Nphe]K[Nphe]K[Nphe]K[Nphe]K[Nphe]K[Nphe]K[Nphe]-NH2),> 21,8 µM,8 µM,4 µM,256 µM,Stable,128 µM,2 µM,128 µM,> 128 µM,101 µM
GENTAMICIN,–,6.9 µM,> 111 µM,1.7 µM,56 µM,–,111 µM,> 111 µM,> 111 µM,–,–
CC(=O)N(CCCCN)CC(=O)N(CC(=O)N(CCCCN)CC(=O)N(CC(=O)N(CCCCN)CC(=O)N(CC(=O)N(CCCCN)CC(=O)N(CC(=O)N(CCCCN)CC(=O)N(CC(=O)N(CCCCN)CC(=O)N(CC(=O)N(CCCCN)CC(=O)N(CC(=O)N(CCCCN)CC(=O)N(CC(N)=O)Cc1ccccc1)Cc1ccccc1)Cc1ccccc1)Cc1ccccc1)Cc1ccccc1)Cc1ccccc1)Cc1ccccc1)Cc1ccccc1 (Ac-[Nlys][Nphe][Nlys][Nphe][Nlys][Nphe][Nlys][Nphe][Nlys][Nphe][Nlys][Nphe][Nlys][Nphe][Nlys][Nphe]-NH2),> 4,32 µM,64 µM,32 µM,256 µM,Stable,256 µM,32 µM,256 µM,> 128 µM,194 µM
CC(=O)N(CCCCN)CCC(=O)N[C@@H](Cc1ccccc1)C(=O)N(CCCCN)CCC(=O)N[C@@H](Cc1ccccc1)C(=O)N(CCCCN)CCC(=O)N[C@@H](Cc1ccccc1)C(=O)N(CCCCN)CCC(=O)N[C@@H](Cc1ccccc1)C(=O)N(CCCCN)CCC(=O)N[C@@H](Cc1ccccc1)C(=O)N(CCCCN)CCC(=O)N[C@@H](Cc1ccccc1)C(=O)N(CCCCN)CCC(=O)N[C@@H](Cc1ccccc1)C(=O)N(CCCCN)CCC(=O)N[C@@H](Cc1ccccc1)C(N)=O,> 11,16 µM,16 µM,8 µM,256 µM,Stable,256 µM,2 µM,64 µM,> 128 µM,62.6 µM
CC(=O)N(CCCCN)CCC(=O)N(CCC(=O)N(CCCCN)CCC(=O)N(CCC(=O)N(CCCCN)CCC(=O)N(CCC(=O)N(CCCCN)CCC(=O)N(CCC(=O)N(CCCCN)CCC(=O)N(CCC(=O)N(CCCCN)CCC(=O)N(CCC(=O)N(CCCCN)CCC(=O)N(CCC(=O)N(CCCCN)CCC(=O)N(CCC(N)=O)Cc1ccccc1)Cc1ccccc1)Cc1ccccc1)Cc1ccccc1)Cc1ccccc1)Cc1ccccc1)Cc1ccccc1)Cc1ccccc1,> 10,16 µM,8 µM,16 µM,256 µM,Stable,256 µM,4 µM,256 µM,> 128 µM,169 µM
CC(=O)N[C@@H](CCCCN)C(=O)N(CCC(=O)N[C@@H](CCCCN)C(=O)N(CCC(=O)N[C@@H](CCCCN)C(=O)N(CCC(=O)N[C@@H](CCCCN)C(=O)N(CCC(=O)N[C@@H](CCCCN)C(=O)N(CCC(=O)N[C@@H](CCCCN)C(=O)N(CCC(=O)N[C@@H](CCCCN)C(=O)N(CCC(=O)N[C@@H](CCCCN)C(=O)N(CCC(N)=O)Cc1ccccc1)Cc1ccccc1)Cc1ccccc1)Cc1ccccc1)Cc1ccccc1)Cc1ccccc1)Cc1ccccc1)Cc1ccccc1,> 21,8 µM,4 µM,8 µM,> 256 µM,Stable,256 µM,4 µM,128 µM,> 128 µM,25.9 µM
CC(=O)N[C@@H](CCCCN)C(=O)N[C@@H](Cc1ccccc1)C(=O)N[C@@H](CCCCN)C(=O)N[C@@H](Cc1ccccc1)C(=O)N[C@@H](CCCCN)C(=O)N[C@@H](Cc1ccccc1)C(=O)N[C@@H](CCCCN)C(=O)N[C@@H](Cc1ccccc1)C(=O)N[C@@H](CCCCN)C(=O)N[C@@H](Cc1ccccc1)C(=O)N[C@@H](CCCCN)C(=O)N[C@@H](Cc1ccccc1)C(=O)N[C@@H](CCCCN)C(=O)N[C@@H](Cc1ccccc1)C(=O)N[C@@H](CCCCN)C(=O)N[C@@H](Cc1ccccc1)C(N)=O,< 0.004,> 256 µM,> 256 µM,> 256 µM,16 µM,Unstable,> 256 µM,128 µM,> 256 µM,< 1 µM,19.6 µM
CC(=O)N[C@@H](CCCCN)CC(=O)N[C@H](CC(=O)N[C@@H](CCCCN)CC(=O)N[C@H](CC(=O)N[C@@H](CCCCN)CC(=O)N[C@H](CC(=O)N[C@@H](CCCCN)CC(=O)N[C@H](CC(=O)N[C@@H](CCCCN)CC(=O)N[C@H](CC(=O)N[C@@H](CCCCN)CC(=O)N[C@H](CC(=O)N[C@@H](CCCCN)CC(=O)N[C@H](CC(=O)N[C@@H](CCCCN)CC(=O)N[C@H](CC(N)=O)Cc1ccccc1)Cc1ccccc1)Cc1ccccc1)Cc1ccccc1)Cc1ccccc1)Cc1ccccc1)Cc1ccccc1)Cc1ccccc1,4,32 µM,32 µM,16 µM,16 µM,Stable,32 µM,32 µM,32 µM,128 µM,31 µM
O=C(O)c1cn(C2CC2)c2cc(N3CCNCC3)c(F)cc2c1=O [CIPROFLOXACIN],–,–,–,< 0.1 µM,19 µM,–,–,–,–,–,–
CC(=O)N(CCCCN)CC(=O)N[C@@H](Cc1ccccc1)C(=O)N(CCCCN)CC(=O)N[C@@H](Cc1ccccc1)C(=O)N(CCCCN)CC(=O)N[C@@H](Cc1ccccc1)C(=O)N(CCCCN)CC(=O)N[C@@H](Cc1ccccc1)C(=O)N(CCCCN)CC(=O)N[C@@H](Cc1ccccc1)C(=O)N(CCCCN)CC(=O)N[C@@H](Cc1ccccc1)C(=O)N(CCCCN)CC(=O)N[C@@H](Cc1ccccc1)C(=O)N(CCCCN)CC(=O)N[C@@H](Cc1ccccc1)C(N)=O (Ac-[Nlys]F[Nlys]F[Nlys]F[Nlys]F[Nlys]F[Nlys]F[Nlys]F[Nlys]F-NH2),> 5,32 µM,16 µM,16 µM,> 256 µM,–,256 µM,32 µM,256 µM,> 128 µM,267 µM
